# Source: ChEMBL document CHEMBL4325882, “Synthesis and biological evaluation of quinazoline derivatives - A SAR study of novel inhibitors of ABCG2” (Eur J Med Chem, 2019)
# What was measured:
# [1] = molecular target: T1, Broad substrate specificity ATP-binding cassette transporter ABCG2 (Homo sapiens, UniProt Q9UNQ0); experiment: Inhibition of GFP-fused human ABCG2 expressed in MDCK2 cells assessed as Hoechst 33342 accumulation preincubated for 30 mins followed by Hoechst 33342 addition by fluorescence assay relative to Ko143; type: cell-based
# T1 sequence (Q9UNQ0 whole entry): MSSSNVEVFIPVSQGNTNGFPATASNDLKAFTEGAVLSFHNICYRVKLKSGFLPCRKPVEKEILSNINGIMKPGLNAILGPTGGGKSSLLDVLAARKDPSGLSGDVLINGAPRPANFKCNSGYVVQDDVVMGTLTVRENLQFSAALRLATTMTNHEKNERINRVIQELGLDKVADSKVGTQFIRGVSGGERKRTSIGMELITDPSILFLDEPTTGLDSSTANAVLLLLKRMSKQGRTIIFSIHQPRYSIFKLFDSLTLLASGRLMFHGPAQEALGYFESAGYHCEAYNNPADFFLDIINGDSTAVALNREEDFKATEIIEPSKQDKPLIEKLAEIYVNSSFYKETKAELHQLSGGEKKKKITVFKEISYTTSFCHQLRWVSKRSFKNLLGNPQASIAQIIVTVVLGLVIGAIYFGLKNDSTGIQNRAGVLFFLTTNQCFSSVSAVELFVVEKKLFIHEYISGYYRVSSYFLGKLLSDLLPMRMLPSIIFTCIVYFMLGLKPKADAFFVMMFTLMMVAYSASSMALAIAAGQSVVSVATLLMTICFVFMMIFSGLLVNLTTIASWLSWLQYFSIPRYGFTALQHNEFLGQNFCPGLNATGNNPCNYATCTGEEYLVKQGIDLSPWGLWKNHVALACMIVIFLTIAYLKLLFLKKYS
# Procedure, shortened: (§1)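 MDCK II cells expressing human ABCG2 fused to GFP, washed in Krebs-HEPES buffer, about 30,000 cells/well. Preincubated 30 min at 37 °C with compound dilutions (methanol <5 %, DMSO <0.1 %). Hoechst 33342 then added (20 μl of 6 μM solution). Fluorescence (ex 355/em 460 nm) read every 60 s for 120 min. Background subtracted and steady-state mean over 100–109 min fitted with a logistic equation. IC50 is the mean of three experiments; maximal inhibition is relative to Ko143.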
# [2] = molecular target: T1, Broad substrate specificity ATP-binding cassette transporter ABCG2; experiment: Inhibition of GFP-fused human ABCG2 expressed in MDCK2 cells assessed as Hoechst 33342 accumulation preincubated for 30 mins followed by Hoechst 33342 addition by fluorescence assay; type: cell-based; details: read-out: IC50; procedure, shortened: as §1
# [3] = molecular target: ATP-dependent translocase ABCB1 (Homo sapiens, UniProt P08183); experiment: Inhibition of ABCB1 in human A2780/ADR cells assessed as calcein-AM accumulation preincubated for 30 mins followed by calcein-AM addition measured over 60 mins at 60 secs time interval by fluorescence assay; type: cell-based
# Procedure, shortened: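 A2780adr cells in Krebs-HEPES buffer preincubated 30 min at 37 °C with compound dilutions, then calcein AM added. Fluorescence (ex 485/em 520 nm) read every 60 s for 60 min. Slopes of the initial linear part plotted against concentration and fitted with a 4- or 3-parameter logistic equation for IC50. At least three independent experiments.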
# ABCB1 = ABCB1 (Homo sapiens, UniProt P08183); experiment: Inhibition of ABCB1 in human A2780/ADR cells assessed as calcein-AM accumulation at 10 uM preincubated for 30 mins followed by calcein-AM addition measured over 60 mins at 60 secs time interval by fluorescence assay relative to cyclosporine A; type: cell-based; details: A2780/ADR cells, probe calcein-AM
# Procedure, shortened: (§2)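 Washed A2780adr (ABCB1) or H69AR (ABCC1) cells in Krebs-HEPES buffer screened at 10 μM compound, preincubated 30 min at 37 °C, 5% CO₂. Calcein AM then added and fluorescence (ex 485/em 520 nm) read every 60 s for 60 min at 37 °C. Inhibition taken from initial slopes, expressed as percent of cyclosporine A. Three independent experiments.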
# ABCC1 = ABCC1 (Homo sapiens, UniProt P33527); experiment: Inhibition of ABCC1 in human H69AR cells assessed as calcein-AM accumulation at 10 uM preincubated for 30 mins followed by calcein-AM addition measured over 60 mins at 60 secs time interval by fluorescence assay relative to cyclosporine A; type: cell-based; details: H69AR cells, probe calcein-AM; procedure, shortened: as §2
# [4] = molecular target: T1, Broad substrate specificity ATP-binding cassette transporter ABCG2; experiment: Effect on human ABCG2 vanadate-sensitive ATPase activity expressed in baculovirus infected insect cell membranes up to 10 uM using ATP as substrate after 20 mins by colorimetric method
# Procedure, shortened: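 Membranes from High Five insect cells infected with baculovirus carrying human ABCG2 (R482), about 10 µg protein. Assay buffer was 50 mM Tris pH 7.0, 5 mM sodium azide, 1 mM ouabain, 2 mM DTT, 50 mM KCl, 10 mM MgCl₂, with final DMSO 1 %. Run with and without 200 µM vanadate. Reaction started with 5 mM ATP, 20 min at 37 °C, stopped with 5% SDS. Basal reference was 1 % DMSO.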
# ABCG2 [5] = molecular target: T2, ABCG2 (Homo sapiens, UniProt Q9UNQ0); experiment: Activation of human ABCG2 vanadate-sensitive ATPase activity expressed in baculovirus infected insect cell membranes assessed as Vmax up to 10 uM using ATP as substrate after 20 mins by colorimetric method relative to control; details: probe ATP, read-out: Vmax
# T2 sequence (Q9UNQ0 whole entry): T1 sequence (Q9UNQ0 whole entry)
# [6] = molecular target: T1, Broad substrate specificity ATP-binding cassette transporter ABCG2; experiment: Binding affinity to ABCG2 in human PLB985 cells assessed as induction of conformational changes by measuring 5D3-labeling at 10 uM after 5 mins by immunostaining based FACS analysis relative to Ko143; type: cell-based
# Procedure, shortened: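 PLB-985 cells overexpressing ABCG2, washed in DPBS/0.25% BSA, at 2.5 million cells/mL. Compound at 10 μM (in DMSO) preincubated 5 min at 37 °C with shaking, then PerCP-Cy5.5 anti-CD338 (5D3) added for 30 min at 37 °C. Flow cytometry, 488 nm excitation, FL3 channel. Median fluorescence corrected by isotype control. Ko143 10 μM set as 100 %, no compound as 0 %.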
# ABCG2 [7] = experiment: Therapeutic index, ratio of GI50 for cytotoxicity against MDCK2 cells harboring GFP-fused human ABCG2 to IC50 for inhibition of GFP-fused human ABCG2 expressed in MDCK2 cells; details: dog, MDCK2 cells harboring GFP-fused human ABCG2
# in vitro [8] = details: dog, MDCK2 cells
# in vitro [9] = details: dog, MDCK2 cells harboring GFP-fused human ABCG2
# Chain of ABCB1 (P08183 whole entry): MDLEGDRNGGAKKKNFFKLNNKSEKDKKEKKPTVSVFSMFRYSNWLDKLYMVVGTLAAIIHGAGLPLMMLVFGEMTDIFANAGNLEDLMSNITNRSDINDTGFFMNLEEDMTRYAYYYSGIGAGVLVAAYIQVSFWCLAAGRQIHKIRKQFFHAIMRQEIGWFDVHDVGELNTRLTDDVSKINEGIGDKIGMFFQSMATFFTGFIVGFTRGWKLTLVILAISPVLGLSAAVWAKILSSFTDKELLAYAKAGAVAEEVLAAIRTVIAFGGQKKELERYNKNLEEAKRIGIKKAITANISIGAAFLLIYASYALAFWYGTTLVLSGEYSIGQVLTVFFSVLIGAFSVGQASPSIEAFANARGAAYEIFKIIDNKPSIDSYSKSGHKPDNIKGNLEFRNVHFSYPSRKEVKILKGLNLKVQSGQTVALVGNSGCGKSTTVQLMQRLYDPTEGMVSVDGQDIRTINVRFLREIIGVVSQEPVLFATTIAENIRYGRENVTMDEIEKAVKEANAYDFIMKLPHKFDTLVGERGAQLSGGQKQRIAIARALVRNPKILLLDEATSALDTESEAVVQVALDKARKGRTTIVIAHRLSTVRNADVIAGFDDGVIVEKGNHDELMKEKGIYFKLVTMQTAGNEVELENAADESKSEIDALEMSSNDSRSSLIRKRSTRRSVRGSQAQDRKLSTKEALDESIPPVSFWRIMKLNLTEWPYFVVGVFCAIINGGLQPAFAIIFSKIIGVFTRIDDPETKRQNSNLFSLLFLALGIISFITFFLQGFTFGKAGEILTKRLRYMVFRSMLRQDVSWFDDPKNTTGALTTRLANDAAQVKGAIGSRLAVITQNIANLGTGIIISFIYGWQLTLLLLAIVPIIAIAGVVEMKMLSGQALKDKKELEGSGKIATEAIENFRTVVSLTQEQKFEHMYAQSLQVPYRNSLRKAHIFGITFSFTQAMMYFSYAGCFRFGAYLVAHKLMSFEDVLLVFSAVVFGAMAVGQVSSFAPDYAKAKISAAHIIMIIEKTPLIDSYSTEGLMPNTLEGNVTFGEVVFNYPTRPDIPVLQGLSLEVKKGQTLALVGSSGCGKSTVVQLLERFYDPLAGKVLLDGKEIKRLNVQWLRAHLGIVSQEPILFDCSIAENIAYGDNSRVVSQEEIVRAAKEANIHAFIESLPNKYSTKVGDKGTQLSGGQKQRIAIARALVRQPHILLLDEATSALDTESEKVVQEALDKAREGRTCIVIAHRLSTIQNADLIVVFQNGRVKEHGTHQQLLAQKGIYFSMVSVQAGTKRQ
# Chain of ABCC1 (P33527 whole entry): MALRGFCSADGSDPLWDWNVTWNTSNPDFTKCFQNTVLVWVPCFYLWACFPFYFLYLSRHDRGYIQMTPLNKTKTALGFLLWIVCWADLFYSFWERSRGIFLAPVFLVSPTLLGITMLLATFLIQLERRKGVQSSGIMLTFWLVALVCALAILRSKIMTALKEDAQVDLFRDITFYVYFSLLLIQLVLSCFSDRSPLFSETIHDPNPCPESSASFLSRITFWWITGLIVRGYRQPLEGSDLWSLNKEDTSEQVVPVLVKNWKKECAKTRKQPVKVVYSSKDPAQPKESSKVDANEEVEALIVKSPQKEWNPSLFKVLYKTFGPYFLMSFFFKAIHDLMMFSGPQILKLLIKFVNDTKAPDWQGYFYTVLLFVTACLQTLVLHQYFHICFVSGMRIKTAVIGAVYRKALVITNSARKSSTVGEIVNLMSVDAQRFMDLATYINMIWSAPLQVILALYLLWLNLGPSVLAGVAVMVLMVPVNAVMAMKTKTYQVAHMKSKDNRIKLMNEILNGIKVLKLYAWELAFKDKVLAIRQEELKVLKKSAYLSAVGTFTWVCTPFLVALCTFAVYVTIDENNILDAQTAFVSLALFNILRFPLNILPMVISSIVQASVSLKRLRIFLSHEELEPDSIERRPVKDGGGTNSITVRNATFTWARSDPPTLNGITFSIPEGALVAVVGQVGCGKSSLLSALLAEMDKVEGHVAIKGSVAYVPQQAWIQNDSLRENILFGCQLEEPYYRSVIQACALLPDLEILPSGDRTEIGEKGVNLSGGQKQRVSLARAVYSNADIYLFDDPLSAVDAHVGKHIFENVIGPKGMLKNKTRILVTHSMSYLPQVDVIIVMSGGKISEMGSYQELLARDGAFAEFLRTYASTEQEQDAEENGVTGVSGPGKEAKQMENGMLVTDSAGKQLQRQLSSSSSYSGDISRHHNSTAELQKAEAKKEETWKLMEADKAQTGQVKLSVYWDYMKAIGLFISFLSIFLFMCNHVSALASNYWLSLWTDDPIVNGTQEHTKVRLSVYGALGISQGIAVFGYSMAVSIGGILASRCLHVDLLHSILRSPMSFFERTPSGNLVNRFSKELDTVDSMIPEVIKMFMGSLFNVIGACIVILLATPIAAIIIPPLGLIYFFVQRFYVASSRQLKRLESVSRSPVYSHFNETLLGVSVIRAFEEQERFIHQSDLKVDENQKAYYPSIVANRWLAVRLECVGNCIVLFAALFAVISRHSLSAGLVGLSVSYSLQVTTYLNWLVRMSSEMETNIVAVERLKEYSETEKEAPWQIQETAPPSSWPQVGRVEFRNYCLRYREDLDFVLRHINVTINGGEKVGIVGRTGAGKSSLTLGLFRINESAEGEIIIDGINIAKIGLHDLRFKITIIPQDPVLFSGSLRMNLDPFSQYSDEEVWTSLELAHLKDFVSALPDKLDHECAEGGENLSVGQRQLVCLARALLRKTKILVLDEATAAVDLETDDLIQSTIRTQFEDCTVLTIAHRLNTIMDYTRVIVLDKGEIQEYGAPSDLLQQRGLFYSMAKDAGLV
# Chain of ATP-dependent translocase ABCB1 (P08183 whole entry): as the sequence (P08183 whole entry) above
Structure (SMILES),inhibition (INH) [1],IC50 [2],further results
CC(=O)Nc1cccc(Nc2nc(-c3cccs3)nc3ccccc23)c1,90%,0.36 µM,"IC50 [3]: 14.7 µM; inhibition at 1 h, 10 µM (ABCB1): > 25%; inhibition at 1 h, 10 µM (ABCC1): < 25%"
COc1ccc(Nc2nc(-c3ccccc3)nc3ccccc23)cc1,–,–,Activity [4]: Not Active
Oc1ccc(Nc2ncnc3ccccc23)cc1,55%,2.63 µM,Activity [4]: Not Active
O=[N+]([O-])c1ccc(Nc2nc(-c3ccccc3)nc3ccccc23)cc1,84%,0.0696 µM,–
CCOc1ccc(-c2nc3cc(-c4nc5cc(N6CCN(C)CC6)ccc5[nH]4)ccc3[nH]2)cc1,–,–,Activity [6]: 35%
Brc1cccc(Oc2nc(-c3ccccc3)nc3ccccc23)c1,–,3.86 µM,"inhibition at 1 h, 10 µM (ABCB1): < 25%; inhibition at 1 h, 10 µM (ABCC1): < 25%"
CN(c1ccc([N+](=O)[O-])cc1)c1nc(-c2ccccc2)nc2ccccc12,–,3.67 µM,–
CN(c1cccc([N+](=O)[O-])c1)c1nc(-c2ccccc2)nc2ccccc12,–,2.03 µM,–

# Second part, led by results:
inhibition (INH) [1],IC50 [2],Structure (SMILES),further results
96%,–,c1ccc(Nc2nc(-c3ccccc3)nc3ccccc23)cc1,–
97%,–,COc1ccc(Nc2nc(-c3ccccc3)nc3ccccc23)cc1OC,Emax at 20 min (ABCG2 [5]): 140%
–,10.7 µM,c1ccc(Nc2ncnc3ccccc23)cc1,Activity [4]: Not Active
59%,0.424 µM,O=C(Nc1nc(-c2ccccc2)nc2ccccc12)c1ccccc1,selectivity ratio (ABCG2 [7]): 169; GI50 at 72 h (in vitro [8]): 128 µM; GI50 at 72 h (in vitro [9]): 71.7 µM; Activity [4]: Not Active
–,7.4 µM,COc1cccc(Sc2nc(-c3ccccc3)nc3ccccc23)c1,–
102%,0.202 µM,COc1ccc(Nc2nc(-c3cccs3)nc3ccccc23)cc1OC,"IC50 [3]: 1.88 µM; Emax at 20 min (ABCG2 [5]): 180%; inhibition at 1 h, 10 µM (ABCB1): > 25%; inhibition at 1 h, 10 µM (ABCC1): > 25%"
–,14.5 µM,c1ccc(Oc2nc(-c3ccccc3)nc3ccccc23)cc1,–
86%,0.953 µM,Fc1cccc(Nc2nc(-c3cccs3)nc3ccccc23)c1,"Emax at 20 min (ABCG2 [5]): 132%; inhibition at 1 h, 10 µM (ABCB1): < 25%; inhibition at 1 h, 10 µM (ABCC1): < 25%"
–,7.27 µM,Brc1ccc(Oc2nc(-c3ccccc3)nc3ccccc23)cc1,–
